pEC50: −log10 of the molar value. “Also recorded” adds a separate entry of the source. Residues, ends and D or L forms follow the SMILES beside them. *: point of attachment. Cbz = O=C(OCc1ccccc1)*; CH2F = FC*

This is an account of results in publication PMC10524360 (Cell chemical biology, 2023).

In data set [1] the test system is H460^C Cas9 cells. Kind of data set: cell death. The class given is cell-based, human. The settings on record: for effect on cell death induced by co-treatment of FSEN1 and RSL3: H460^C Cas9, 5 μM RSL3 + 1 μM FSEN1, Z-VAD 10 μM, Nec1s 1 μM; for effect on cell death induced by co-treatment of FSEN1 and RSL3 / effect on cell death induced by DHA and FSEN1 together: Fer-1 2 μM, DFO 100 μM, idebenone 10 μM, tocopherol 10 μM; for minimal dose that achieves maximal synergy for inducing ferroptosis: checkerboard FSEN1 (0–15 μM) x RSL3 (0–15 μM). The method in brief:
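H460C Cas9 cells get dose series of RSL3 or DHA with vehicle or 1 μM FSEN1, plus ferroptosis inhibitors where indicated (Fer-1 2 μM, DFO 100 μM, idebenone 10 μM, tocopherol 10 μM). Dead cells are stained with SYTOX Green and imaged on IncuCyte over 24 hr. Lethal fraction is dead/total cells, and its AUC is fit against concentration (variable slope) for EC50. Mean ± SEM, 2–3 biological replicates.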

Another data set deals with H460^C FSP1^KO cells. Briefly: cell death. The class given is cell-based, human. The settings on record: for cell death, single agent: 24 h library screen, 40 μM compounds. A digest of the protocol: (§1)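 H460C knockout cells (mFSP1-overexpressing where stated) were seeded at 1500 cells/well in 384-well plates 24 h before treatment. Drug-containing medium with 30 nM SYTOX Green was added and cells were imaged in an IncuCyte at 37°C, 5% CO2 every 4 h for 24 h. Lethal fraction = SYTOX+/(SYTOX+ plus mCherry+) objects; AUC was fitted to a variable-slope curve for EC50.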

Data set [2] concerns FSP1^KO cells overexpressing mFSP1. Briefly: RSL3-induced ferroptosis in FSP1 knockout cells overexpressing mouse FSP1. The class given is cell-based, human. The method in brief:
as §1

In another data set the target is NQO1 (Homo sapiens, UniProt P15559). Kind of data set: in vitro NQO1 CoQ1 oxidoreductase activity assay. The data set is classed as biochemical. To be noted: increasing concentrations of FSEN1.
NQO1, sequence (P15559 2-274 limits assumed): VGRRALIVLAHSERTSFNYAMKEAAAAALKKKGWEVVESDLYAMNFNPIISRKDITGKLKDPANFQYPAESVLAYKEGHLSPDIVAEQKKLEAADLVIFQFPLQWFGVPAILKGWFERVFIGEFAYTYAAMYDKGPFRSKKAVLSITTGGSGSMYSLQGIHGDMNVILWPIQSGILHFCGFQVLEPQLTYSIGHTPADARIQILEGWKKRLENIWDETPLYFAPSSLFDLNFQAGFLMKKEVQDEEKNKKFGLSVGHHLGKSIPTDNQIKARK
The next data set has as its target T1, purified mFSP1 (Mus musculus, UniProt Q8BUE4).
T1 sequence (Q8BUE4 2-380 isoform Q8BUE4-2 limits assumed): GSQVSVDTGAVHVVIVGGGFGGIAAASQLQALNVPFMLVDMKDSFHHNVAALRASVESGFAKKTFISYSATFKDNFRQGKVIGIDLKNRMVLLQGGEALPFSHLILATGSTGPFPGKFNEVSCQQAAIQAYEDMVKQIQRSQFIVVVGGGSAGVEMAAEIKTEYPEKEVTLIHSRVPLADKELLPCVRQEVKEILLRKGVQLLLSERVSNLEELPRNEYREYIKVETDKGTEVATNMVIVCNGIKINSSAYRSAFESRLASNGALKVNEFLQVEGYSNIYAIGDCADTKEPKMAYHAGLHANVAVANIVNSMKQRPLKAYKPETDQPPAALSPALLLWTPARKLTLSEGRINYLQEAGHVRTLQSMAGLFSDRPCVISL
Briefly: in vitro mFSP1 CoQ1 oxidoreductase activity assay. The data set is classed as biochemical. To be noted: 125 nM mFSP1. The method in brief: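 Purified enzyme in PBS was shaken briefly with the test compound (DMSO) and preincubated 30 min at RT. A 2X NADH/CoQ1 mix started the reaction; final 400 μM CoQ1, 500 μM NADH, 0.01–20 μM compound. Mouse FSP1 was used at 125 nM to match the specific activity of 12.5 nM human FSP1. Absorbance at 355 nm was read every 2.5 min; percent activity was used for IC50.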

The target of another data set is T2, FSP1 (Homo sapiens, UniProt Q9BRQ8).
T2 sequence (Q9BRQ8 2-373 limits assumed): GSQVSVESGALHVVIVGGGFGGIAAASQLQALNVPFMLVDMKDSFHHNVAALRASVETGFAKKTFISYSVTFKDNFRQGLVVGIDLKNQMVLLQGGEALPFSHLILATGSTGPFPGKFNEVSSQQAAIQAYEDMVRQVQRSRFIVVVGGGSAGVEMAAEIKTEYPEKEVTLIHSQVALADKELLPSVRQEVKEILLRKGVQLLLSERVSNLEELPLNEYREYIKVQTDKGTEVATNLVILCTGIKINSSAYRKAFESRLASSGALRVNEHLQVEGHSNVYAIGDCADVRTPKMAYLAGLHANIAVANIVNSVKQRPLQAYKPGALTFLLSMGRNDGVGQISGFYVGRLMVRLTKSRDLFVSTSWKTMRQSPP
Kind of data set: FSP1 enzyme kinetics. The class given is biochemical. The method in brief: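 His-tagged human FSP1 (expressed in E. coli, Ni-NTA purified) in PBS was preincubated 30 min at RT with the test compound. NADH series: 25 nM enzyme, 10 μM CoQ-coumarin, 1–50 μM NADH, 50–500 nM compound. CoQ-coumarin series: 6.25 nM enzyme, 1–30 μM CoQ-coumarin, 200 μM NADH, 12.5–125 nM compound. Fluorescence (Ex 405/Em 475 nm) read every 15 s at RT; three biological replicates; Vmax and Km by nonlinear regression.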

In another data set the test system is A549 lung cancer cells. Briefly: RSL3-induced cell death in A549 cells. The data set is classed as cell-based, human. The settings on record: RSL3 with 1 μM FSEN1.
A short description of data set [3]: metabolic stability in mouse liver microsomes. The class given is in vitro ADME. To be noted: mouse liver microsomes 0.5 mg/mL, 2 μM FSEN1. A digest of the protocol:
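The test compound (2 μM) was incubated with 0.5 mg/mL mouse liver microsomes and 1.0 mM NADPH at 37°C, in triplicate, and sampled at 0, 5, 15, 30 and 45 min. Controls were no NADPH (negative) and 2 μM midazolam (positive). t1/2 = ln2/k; CLint = ln2/t1/2 × incubation volume/microsomal protein (μL/min/mg).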
Background: Liver microsomes are a subcellular fraction often used to study metabolism.

Another data set relates to H460^C GPX4^KO cells. Kind of data set: cell death. The data set is classed as cell-based, human. The method in brief:
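Cells were seeded in triplicate at 1000–1500 cells/well (384-well) 24 h before treatment. Test compound was added in medium with 30 nM SYTOX Green, and the plates were imaged (IncuCyte, 37°C, 5% CO2) every 1.5 or 3 h over 24 h. Lethal fraction = SYTOX+/(SYTOX+ plus mCherry+) objects; AUC averaged over three biological replicates; EC50 from a variable-slope fit.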

Data set [4] in a line: in vivo pharmacokinetics in mice. The settings on record: single 20 mg/kg I.P. dose. Further details: species or system BALB/c mice. The method in brief:
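Mice (20–25 g) were group-housed five per cage at 22°C on a 12 h light/dark cycle. Each received a single 20 mg/kg intraperitoneal dose in a vehicle containing 20% DMSO, 20% ethanol and 20% PEG40. Plasma Cmax and elimination half-life are reported as median (IQR), n=5.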

Data set [5] deals with H460^C Cas9 cells. Kind of data set: lipid peroxidation assay. To be noted: 1 μM FSEN1 with 200 nM RSL3. The data set is classed as cell-based, human. A digest of the protocol:
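Cells in 6-well plates were treated 5 h with 200 nM RSL3 ± 1 μM test compound. They were washed in DPBS with Ca/Mg, labelled with BODIPY 581/591 C11 and trypsinised. Green fluorescence was measured by flow cytometry (FITC channel, >10,000 cells). Mean ± SD of n=3; one-way ANOVA with Tukey's test.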

A further data set deals with A375 melanoma cells. Kind of data set: cell death in A375 cells. The class given is cell-based, human. To be noted: 1 μM FSEN1. A digest of the protocol: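 Melanoma cells were treated with the test compound (1 μM), with 2 μM Fer-1 where indicated. Cell death was quantified as SYTOX Green-positive objects per mm2; mean ± SEM of two biological replicates.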

Regarding `CC(=O)N(O)CCCCCNC(=O)CCC(=O)N(O)CCCCCNC(=O)CCC(=O)N(O)CCCCCN` [DFO, deferoxamine], in the data set with H460^C Cas9 cells [1], the “effect on cell death induced by co-treatment of FSEN1 and RSL3” value (“effect … of FSEN1 and RSL3” for short) is reported as “blocked”. In addition, the “effect on cell death induced by DHA and FSEN1 together” value (“effect … by DHA and FSEN1 together” below) with H460^C Cas9 cells [1] (H460^C cells, 1 μM FSEN1) is “completely suppressed”.
`C[C@H]1[C@@H](O)O[C@@H]2O[C@@]3(C)CC[C@H]4[C@H](C)CC[C@@H]1[C@@]24OO3` [DHA, dihydroartemisinin, reference compound]: the “cell death, single agent” value is recorded as “induced minimal amounts of ferroptosis on its own” in the data set on H460^C Cas9 cells [1] (H460^C Cas9 cells) and “selectively induced cell death” in the data set on H460^C FSP1^KO cells (H460^C FSP1^KO cells).
As to `COc1ccc(N2CCN(Cc3cn4c(-c5ccc(Br)cc5)nnc4s3)CC2)cc1` [FSEN1], the “effect on ferroptosis sensitivity (RSL3)” value in data set [2] (FSP1^KO cells overexpressing mFSP1, 1 μM FSEN1) was “no effect”. In addition, the “effect on sensitivity to RSL3” value in [2] (FSP1^KO cells overexpressing mFSP1, FSEN1 up to 15 μM) is “no effect”. For the same compound, on NQO1, the “effect on CoQ oxidoreductase activity of NQO1” value is “no effect”. In addition, the “effect on CoQ1 oxidoreductase activity of purified mFSP1” value at purified mFSP1 is “no effect”. Also, in the data set with H460^C Cas9 cells [1] (H460^C Cas9 cells, 1 μM FSEN1), the “sensitization to cell death induced by GPX4 inhibitors RSL3 and ML162” value is given as “sensitized”. Further, the “sensitization to cell death induced by DHA and FINO2” value in the data set on H460^C Cas9 cells [1] (H460^C cells, 1 μM FSEN1) is “strongly sensitized”. The “minimal dose that achieves maximal synergy for inducing ferroptosis” value in the data set with H460^C Cas9 cells [1] (H460^C Cas9 cells) stood at 0.55 µM. For the same compound, the “change in Kcat values” at FSP1 (as FSEN1 concentrations increased) was “decrease”. Moreover, the “mechanism of FSP1 inhibition” value at FSP1 (varied NADH and CoQ-coumarin, parallel Lineweaver-Burke slopes) is “uncompetitive inhibitor”. Besides, in the data set with A549 lung cancer cells, the “sensitizing effect on ferroptosis induction” value is on record as “particularly large sensitizing effect”. The “intrinsic clearance (CLint)” value in [3] worked out at 11.54 μL/min/mg protein. The negative logarithm of the EC50 (pEC50) (usually the negative decadic logarithm of the EC50, by convention in mol/L) in the data set with H460^C GPX4^KO cells (read-out: EC50 for triggering cell death, lethal fraction (AUC) over 24 hr) is 7.16. In data set [4] (n=5, IQR 6.1 – 8.8), this compound gave a median elimination half-life of 8.0 h. In addition, in [4] (n=5, IQR 71.0–123.0), the “median maximum plasma concentration” value was found to be 97.6 ng/mL. In the data set on H460^C Cas9 cells [5], the “lipid peroxidation (BODIPY C11)” value is “sensitized cells to lipid peroxidation”. Further, the “additional sensitization to DHA and FINO2 induced cell death” value with H460^C FSP1^KO cells (FSP1^KO cells, 1 μM FSEN1) was “no additional sensitizing effect”. Also, the “effect on sensitivity to RSL3-induced cell death” value with H460^C FSP1^KO cells (H460^C FSP1^KO cells, 1 μM FSEN1) is listed as “did not result in any additional sensitization; also recorded: no effect”. Moreover, in the data set with A375 melanoma cells, the “ferroptosis in the absence of an RSL3 co-treatment” value was “induced a small amount of ferroptosis”.
Regarding `CCOC(=O)c1ccc(NC2CCCCC2)c(N)c1` [Fer-1, ferrostatin-1], in the data set on H460^C Cas9 cells [1], the “effect … of FSEN1 and RSL3” value is listed as “blocked”. The “effect … by DHA and FSEN1 together” value with H460^C Cas9 cells [1] (H460^C cells, 1 μM FSEN1) is reported as “strongly suppressed”.
Take `CN1C(=O)NC(Cc2c[nH]c3c(Cl)cccc23)C1=O` (centres unmarked) [Nec1s]: the “effect … of FSEN1 and RSL3” value with H460^C Cas9 cells [1] is on record as “no effect”.
In the case of `COC(=O)c1ccc([C@@H]2c3[nH]c4ccccc4c3C[C@@H](C(=O)OC)N2C(=O)CCl)cc1` [RSL3], in the data set on H460^C Cas9 cells [1] (H460^C Cas9 cells), the “cell death, single agent” value is “not the H460^C Cas9 cells” and the “minimal dose that achieves maximal synergy for inducing ferroptosis” value amounted to 0.55 µM. For the same compound, the “cell death, single agent” value with H460^C FSP1^KO cells (H460^C FSP1^KO cells) is “cytotoxic”.
Consider `COC(=O)C[C@H](NC(=O)[C@H](C)NC(=O)[C@@H](NC(=O)OCc1ccccc1)C(C)C)C(=O)CF` [Z-VAD-FMK] (Cbz-Val-Ala-Asp(OMe)-CH2F), for which the “effect … of FSEN1 and RSL3” value with H460^C Cas9 cells [1] is listed as “no effect”.
As to `Cc1ccc(-c2c(C#N)c(N)n3c(nc4ccccc43)c2C#N)cc1` [iFSP1, reference compound], the “cell death, single agent” value in the data set with H460^C Cas9 cells [1] (H460^C Cas9 cells) is on record as “not in the H460^C Cas9 cells”; with H460^C GPX4^KO cells, “selectively triggered cell death”.
In the case of `COC1=C(OC)C(=O)C(CCCCCCCCCCO)=C(C)C1=O` [idebenone], the “effect … of FSEN1 and RSL3” value in the data set on H460^C Cas9 cells [1] is given as “blocked”. In addition, the “effect … by DHA and FSEN1 together” value in the data set on H460^C Cas9 cells [1] (H460^C cells, 1 μM FSEN1) is listed as “strongly suppressed”.
On to tocopherol, for which the “effect … of FSEN1 and RSL3” value in the data set on H460^C Cas9 cells [1] is recorded as “blocked”. The “effect … by DHA and FSEN1 together” value in the data set with H460^C Cas9 cells [1] (H460^C cells, 1 μM FSEN1) is “strongly suppressed”.
